Compound activity (PubChem BioAssay)
TRPC4 block: inhibitors of mouse TRPC4 channel | HEK293 TRPC4beta/mu-opioid, DAMGO-evoked Fluo4 calcium flux; hits give low values | actives 0.39% (n = 300,000) | B-score at 10 µM;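 active = B-score over 3 SD under the library average, no early fluorescence shift, positive overall ratio signal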
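Assay system: HEK293 cells with stable TRPC4beta plus mu-opioid receptor expression. Dosing: single dose. Measured by: Fluo4 Ca2+ flux fluorescence. Also added: DAMGO in two steps, submaximal then maximal. Read-out: B score from integrated Fluo4 fluorescence ratio.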
TRPC4 agonist: activators of mouse TRPC4 channel; B-score at 10 µM; Q9QUQ5; HEK293 TRPC4beta/mu-opioid, Fluo4 calcium fluorescence; hits give high values; actives 0.49% (n = 310,000);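 active = B-score above 5 SD of library B-scores, and initial fluorescence ratio not above library mean plus 5 SD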;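 note: positive B-score marks a calcium rise read as TRPC4 activation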
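Assay system: HEK293 stable line with TRPC4beta plus mu-opioid receptor; schedule: 45 min room-temperature Fluo4 loading, 110 s read; technique: kinetic Fluo4 calcium fluorescence; evaluation: integrated baseline-normalised fluorescence ratio, converted to per-well B score; controls: buffer (low) and maximal DAMGO (high)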
TRPC6 act: activators of mouse TRPC6 channel; actives 0.13% (n = 310,000); B-score at 10 µM; Q61143; AID 2550; HEK293-TRPC6 membrane potential dye fluorescence; hits give high values;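 active = B-score of the integrated fluorescence ratio above library mean plus 3 SD, and starting fluorescence ratio within library mean plus 5 SD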;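 note: higher score means more depolarization so channel activation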
TRPC6 inh: inhibitors of mouse TRPC6 channel; Q61143; actives 1.1% (n = 310,000); B-score at 10 µM; HEK293-TRPC6, membrane potential dye, ACh-evoked depolarization; hits give low values;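 active = B-score under library mean minus 3 SD, initial fluorescence not abnormally high, positive integrated signal ratio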;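 note: B-score derived from integrated fluorescence ratio over the kinetic read; more negative B-score means stronger inhibition of depolarization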
TRPC4 PAM: allosteric potentiators of mouse TRPC4 channel | B-score at 10 µM | AID 2227 | Q9QUQ5 | actives 0.42% (n = 310,000) | HEK293 TRPC4beta/mu-opioid, DAMGO EC20, Fluo-4 Ca2+ flux; hits give high values;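 active = B-score of calcium response area above 5 SD of library B-scores, with initial fluorescence ratio within 5 SD of library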
TRPC4 sel inh 2: second selectivity test of TRPC6 inhibitors: effect on mouse TRPC4; HEK293 TRPC4/MOR, membrane potential dye fluorescence; channel activated by saturating DAMGO dose; shares compounds with TRPC6 inh; actives 42% (n = 920); inhibition, % at 10 µM; AID 2776;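 active = compounds whose fluorescence signal differed from control wells by over 3 SD, either direction, in both duplicate plates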
TRPC4 spec: mouse TRPC4 off-target activity of TRPC6 inhibitors. shares compounds with TRPC6 inh. HEK293 TRPC4/mu-opioid, membrane potential fluorescence. activity change, negative = inhibition, % at 10 µM. actives 61% (n = 920). AID 2777;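 active = rise or fall in signal beyond 3 SD of buffer-only wells in both replicate plates, either sign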;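 note: integrated kinetic ratio of fluorescence range over baseline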
HEK293 MPD ctr 2-1: second counter-screen for TRPC6 inhibitors: parental HEK293 cells. AID 2779. actives 31% (n = 920). shares compounds with TRPC6 inh. signal change vs control, % at 10 µM. parental HEK293 membrane potential dye fluorescence; maximal acetylcholine challenge after compound addition;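 active = membrane potential signal moving either way by over 3 SD of the maximum-effect control, in both duplicate plates, meaning non-specific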
HEK293 MPD ctr-1: checks TRPC6 inhibitor effects in parental HEK293 cells; shares compounds with TRPC6 inh; actives 60% (n = 920); membrane potential signal change, % at 10 µM; parental HEK293 membrane potential dye fluorescence;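 active = membrane potential signal shifting up or down by more than 3 SD of buffer-only wells, on both duplicate plates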
HEK293 MPD ctr-2: parental HEK293 nonspecific activity of TRPC6 modulators; actives 51% (n = 2,400); membrane potential signal change, % at 10 µM; shares compounds with TRPC6 inh; membrane potential dye fluorescence; AID 488924;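 active = membrane potential signal moves up or down beyond 5 SD from buffer-only wells, on both duplicate plates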
HEK293 MPD ctr 2-2: parental HEK293 nonspecific activity of TRPC6 modulators, second screen. shares compounds with TRPC6 inh. membrane potential dye fluorescence; after compound, maximal acetylcholine stimulation. inhibition, % at 10 µM. actives 14% (n = 2,400). AID 488926;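 active = membrane potential signal drops by more than 5 SD from the mean control signal, in both duplicate plates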
TRPC4/MOR mod: selectivity of TRPC6 modulators against mouse TRPC4; shares compounds with TRPC6 inh; HEK293 TRPC4/mu-opioid, membrane potential fluorescence; percent change from control (negative = decrease, positive = increase), % at 10 µM; actives 69% (n = 2,400); AID 488927;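 active = membrane potential signal moved up or down beyond 5 SD of buffer control wells, in both duplicate plates, actives on both sides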
TRPC4/MOR inh 2: second selectivity test of TRPC6 modulators against mouse TRPC4 | inhibition, % at 10 µM | AID 488928 | shares compounds with TRPC6 inh | HEK293 TRPC4/mu-opioid, membrane potential dye fluorescence; stimulated with maximal-effect DAMGO | actives 55% (n = 2,400);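 active = drop in membrane potential signal beyond 5 SD of the control wells in both duplicate plates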;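 note: TRPC4 counter screen for TRPC6 hits run under conditions tuned for TRPC6 not TRPC4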
TRPC6 block conf: confirmation of mouse TRPC6 inhibitors; shares compounds with TRPC6 inh; HEK293-TRPC6, membrane potential dye, ACh-evoked depolarization; inhibition, % at 10 µM; actives 43% (n = 3,300);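 active = fluorescence ratio falls more than 5 SD below the full-stimulation control mean, in both duplicate runs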;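 note: integrated fluorescence ratio of peak minus minimum over baseline after agonist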
TRPC6 act confirm: mouse TRPC6 activator confirmation; shares compounds with TRPC6 inh; HEK293-TRPC6 membrane potential dye fluorescence, FDSS; activation, % at 10 µM; actives 11% (n = 2,800); AID 488961;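 active = ratio signal rise beyond 5 SD above unstimulated control wells' mean, seen in both duplicate runs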
Of the large screens only hits and unclear results are named; the others gave an inactive call (follow-up assays come after a bar, where shown); ! = repeats disagree. Hits are enriched below; roughly 2.3% of the tested compounds scored in any of these assays.

CCOC(=O)Nc1ccc2c(c1)OCO2	TRPC6 inh -5.6 | HEK293 MPD ctr-2 inactive | HEK293 MPD ctr 2-2 inactive | TRPC4/MOR mod inactive | TRPC4/MOR inh 2 inactive | TRPC6 block conf inactive | TRPC6 act confirm inactive
COc1cc2c(cc1OC)C1(Nc3c-2c(Cc2ccccc2)nn3-c2ccccc2)C(=O)Nc2ccccc21 (stereo not drawn)	TRPC6 inh -6.8 | TRPC4 sel inh 2 inactive | TRPC4 spec -9.5% | HEK293 MPD ctr 2-1 inactive | HEK293 MPD ctr-1 inactive | TRPC6 block conf inactive | TRPC6 act confirm inactive
CN1CCN(CCCN(Cc2cccs2)C(=S)Nc2ccc(Cl)cc2)CC1	none
COc1ccc(NC(=O)C2CCCN(CCCc3ccccc3)C2)cc1OCC(C)C (stereo not drawn)	TRPC6 inh -7.29 | TRPC4 sel inh 2 75.5% | TRPC4 spec inactive | HEK293 MPD ctr 2-1 225.5% | HEK293 MPD ctr-1 inactive | TRPC6 block conf inactive | TRPC6 act confirm inactive
COc1ccc(-c2cc(=O)oc3c(C)c(OC(C)C(=O)NCc4ccccn4)ccc23)cc1 (stereo not drawn)	none
COc1cccc(C(N)=O)c1OC(=O)Cc1ccccc1F	none
Cc1ccccc1CC(=O)NC1CCCc2ccccc21 (stereo not drawn)	none
CCOC(=O)C1CCCN(C(=O)c2ccc(C)c([N+](=O)[O-])c2)C1 (stereo not drawn)	TRPC6 inh -5.78 | HEK293 MPD ctr-2 inactive | HEK293 MPD ctr 2-2 64.0% | TRPC4/MOR mod inactive | TRPC4/MOR inh 2 inactive | TRPC6 block conf 54.5% | TRPC6 act confirm inactive
O=C(COc1ccccc1C(=O)NCC1CCCO1)Nc1ccc(Br)cc1 (stereo not drawn)	none
Nc1c2c(nc3ccccc13)CCC2	TRPC4 block -5, TRPC6 inh -7 | HEK293 MPD ctr-2 -279% | HEK293 MPD ctr 2-2 inactive | TRPC4/MOR mod -42% | TRPC4/MOR inh 2 70% | TRPC6 block conf inactive | TRPC6 act confirm inactive
COc1ccc(N2CCN(C(c3nnnn3C3CCCC3)C(C)C)CC2)cc1 (stereo not drawn)	none
COc1cccc(/C=C/C(=O)OCC(=O)NC(=O)NC2CCCCC2)c1	none
CCOC(=O)C1(CCOc2ccccc2)CCN(Cc2ccncc2)CC1	none
Oc1sc(C=Nc2ccccc2)c2ccccc12	TRPC6 act 13 | HEK293 MPD ctr-2 322% | HEK293 MPD ctr 2-2 inactive | TRPC4/MOR mod 139% | TRPC4/MOR inh 2 46% | TRPC6 block conf inactive | TRPC6 act confirm inactive
CN(C)CCCNc1nc(-c2ccccc2)nc2ccccc12	TRPC6 inh -7.7 | TRPC4 sel inh 2 40% | TRPC4 spec -27% | HEK293 MPD ctr 2-1 inactive | HEK293 MPD ctr-1 -347% | TRPC6 block conf 65% | TRPC6 act confirm inactive
CCN(CC)CCCC(C)NC(=O)c1c(NC(=O)c2ccccc2)sc2c1CCCC2 (stereo not drawn)	TRPC6 inh -6.1 | HEK293 MPD ctr-2 inactive | HEK293 MPD ctr 2-2 inactive | TRPC4/MOR mod -20% | TRPC4/MOR inh 2 81% | TRPC6 block conf 60% | TRPC6 act confirm inactive
Cc1ccc(Nc2cc(C)nc3c(C)cccc23)cc1	TRPC4 block -7, TRPC6 inh -6.8 | TRPC4 sel inh 2 20% | TRPC4 spec inactive | HEK293 MPD ctr 2-1 22% | HEK293 MPD ctr-1 -196% | TRPC6 block conf 98% | TRPC6 act confirm inactive
CN=C1c2cc3c(Br)c(OC)ccc3n2CCN1C	TRPC6 inh -8.3 | TRPC4 sel inh 2 inactive | TRPC4 spec -14% | HEK293 MPD ctr 2-1 10% | HEK293 MPD ctr-1 -280% | TRPC6 block conf inactive | TRPC6 act confirm inactive
CC(C)c1cc(C(=O)N2CCCC(N3CCN(c4ccc(F)cc4)CC3)C2)n(C)n1 (stereo not drawn)	none
Cc1ccc(/C=N/NC(=O)NC23CC4CC(CC(C4)C2)C3)o1	none
Cn1c(C(=O)NCCN2CCOCC2)cc2c(=O)n3ccccc3nc21	none
COc1cc(/C=C/c2ccc3c([N+](=O)[O-])cccc3n2)ccc1OCC(=O)O	none
OC(COc1ccc(Cl)cc1Cl)Cn1ccnc1 (stereo not drawn)	none
C[N+](C)(C)CCOC(=O)C1(c2ccccc2)CCCC1	TRPC6 inh -8.5 | TRPC4 sel inh 2 inactive | TRPC4 spec inactive | HEK293 MPD ctr 2-1 1.0% | HEK293 MPD ctr-1 inactive | TRPC6 block conf 69% | TRPC6 act confirm inactive
Cc1ccc2nc3c(cc(S(=O)(=O)c4ccccc4)c(=N)n3Cc3ccco3)c(=O)n2c1	TRPC6 inh -5.5 | HEK293 MPD ctr-2 inactive | HEK293 MPD ctr 2-2 inactive | TRPC4/MOR mod inactive | TRPC4/MOR inh 2 inactive | TRPC6 block conf inactive | TRPC6 act confirm inactive
N#Cc1ccc(COC(=O)c2ccc3c(c2)OCO3)cc1	none
CCN1CCN(CC(=O)N2c3ccccc3Sc3ccccc32)CC1	none
CCOC(=O)C1CCCN(CCC(C)c2ccccc2)C1 (stereo not drawn)	none
O=C(CCCC(=O)Nc1ccccc1Br)N/N=C/c1c(F)cccc1Cl	none
COc1cc(-c2nc(CN3CCN(C(=O)c4ccco4)CC3)c(C)o2)ccc1F	TRPC6 act 12.5, TRPC6 inh -6.29 | HEK293 MPD ctr-2 inactive | HEK293 MPD ctr 2-2 inactive | TRPC4/MOR mod 11.5% | TRPC4/MOR inh 2 inactive | TRPC6 block conf 61.5% | TRPC6 act confirm 139.0%
